# How the values were obtained:
# Assay type in all cases: functional
# HL-60 = assay: Growth inhibition of human HL60 cells after 48 hrs; settings: HL-60, 48 h; for TGI: read-out: pTGI (converted)
# How it was run: (§1)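 NCI ~60-line screen. Cells were grown in RPMI 1640 with 5% FBS and 2 mM L-glutamine and plated at 5000–40000 cells/well. After a 24 h preincubation, five drug concentrations from DMSO stocks were added for 48 h at 37 °C. Cells were TCA-fixed, stained with SRB and read at 515 nm. GI50 was taken from time-zero and control absorbances and reported as pGI50.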
# MDA-MB-435 = assay: Growth inhibition of human MDA-MB435 cells after 48 hrs; settings: MDA-MB-435, 48 h; for TGI: read-out: pTGI (converted); how it was run: as §1
# BT-549 = assay: Growth inhibition of human BT549 cells after 48 hrs; settings: BT-549, 48 h; how it was run: as §1
# T47D = assay: Growth inhibition of human T47D cells after 48 hrs; settings: for CC50: read-out: Log LC50 (the source's name) (converted); for TGI: read-out: pTGI (converted)
# How it was run: (§2)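 NCI 60-line screen: cells in RPMI 1640 with 5% FBS and 2 mM L-glutamine, plated at 5000–40000 cells/well, grown 24 h (37 °C, 5% CO₂), then exposed to five 10-fold or ½-log dilutions (DMSO stock) for 48 h. Fixed with TCA (final 10% for adherent cells, 16% for suspension cells), then SRB stained with absorbance at 515 nm. GI50 from percentage growth relative to time-zero and control wells.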
# RPMI-8226 = assay: Growth inhibition of human RPMI8226 cells after 48 hrs; settings: RPMI-8226, 48 h; for TGI: read-out: pTGI (converted); how it was run: as §1
# SR = assay: Growth inhibition of human SR cells after 48 hrs; how it was run: as §2
# A549 = assay: Growth inhibition of human A549 cells after 48 hrs; settings: A549, 48 h; for CC50: read-out: Log LC50 (the source's name) (converted); for TGI: read-out: pTGI (converted); how it was run: as §1
# HOP-62 = assay: Growth inhibition of human HOP62 cells after 48 hrs; settings: HOP-62, 48 h; for TGI: read-out: pTGI (converted); how it was run: as §1
# NCI-H226 = assay: Growth inhibition of human NCI-H226 cells after 48 hrs; settings: NCI-H226, 48 h; for CC50: read-out: Log LC50 (the source's name) (converted); for TGI: read-out: pTGI; how it was run: as §1
# NCI-H23 = assay: Growth inhibition of human NCI-H23 cells after 48 hrs; settings: Homo sapiens, NCI-H23, 48 h; for CC50: read-out: Log LC50 (the source's name) (converted); for TGI: read-out: pTGI (converted); how it was run: as §1
# NCI-H322M = assay: Growth inhibition of human NCI-H322M cells after 48 hrs; settings: for TGI: read-out: pTGI (converted); how it was run: as §1
# HCT-116 = assay: Growth inhibition of human HCT116 cells after 48 hrs; settings: HCT-116, 48 h; for TGI: read-out: pTGI (converted); how it was run: as §1
# HCT-15 = assay: Growth inhibition of human HCT15 cells after 48 hrs; settings: HCT-15, 48 h; for TGI: read-out: pTGI; how it was run: as §1
# SF-268 = assay: Growth inhibition of human SF268 cells after 48 hrs; settings: SF-268, 48 h; for CC50: read-out: Log LC50 (the source's name) (converted); for TGI: read-out: pTGI (converted); how it was run: as §1
# SF-539 = assay: Growth inhibition of human SF539 cells after 48 hrs; settings: SF-539, 48 h; for TGI: read-out: pTGI (converted); how it was run: as §1
# LOX IMVI = assay: Growth inhibition of human LOXIMVI cells after 48 hrs; settings: for TGI: read-out: pTGI (converted); how it was run: as §1
# Malme-3M = assay: Growth inhibition of human MALME3M cells after 48 hrs; settings: for TGI: read-out: pTGI (converted); how it was run: as §1
# M14 = assay: Growth inhibition of human M14 cells after 48 hrs; settings: M14, 48 h; for TGI: read-out: pTGI (converted); how it was run: as §1
# UACC-257 = assay: Growth inhibition of human UACC257 cells after 48 hrs; settings: UACC-257, 48 h; for TGI: read-out: pTGI (converted); how it was run: as §2
# OVCAR-8 = assay: Growth inhibition of human OVCAR8 cells after 48 hrs; settings: OVCAR-8, 48 h; how it was run: as §1
# 786-0 = assay: Growth inhibition of human 786-0 cells after 48 hrs; settings: 786-0, 48 h; for TGI: read-out: pTGI (converted); how it was run: as §1
# CAKI-1 = assay: Growth inhibition of human CAKI1 cells after 48 hrs; settings: CAKI-1, 48 h; for TGI: read-out: pTGI (converted); how it was run: as §1
# UO-31 = assay: Growth inhibition of human UO31 cells after 48 hrs; settings: UO-31, 48 h; for TGI: read-out: pTGI (converted); how it was run: as §2
# MCF7 = assay: Growth inhibition of human MCF7 cells after 48 hrs; settings: MCF7, 48 h; for TGI: read-out: pTGI (converted); how it was run: as §1
# HOP-92 = assay: Growth inhibition of human HOP92 cells after 48 hrs; settings: HOP-92, 48 h; how it was run: as §1
compound,measurement,setting,value
Cn1c2ccccc2c2c(=O)n(CCCC(=O)NCC(=O)N(C(=O)NC3CCCCC3)C3CCCCC3)c3c(-c4ccccc4)nnn3c21,GI50,HL-60,2.88 µM
same,LC50,HL-60,> 100 µM
same,TGI,HL-60,8.32 µM
same,GI50,MDA-MB-435,25.1 µM
same,LC50,MDA-MB-435,> 100 µM
same,TGI,MDA-MB-435,> 100 µM
same,GI50,BT-549,26.9 µM
same,CC50,T47D,> 100 µM
same,TGI,T47D,> 100 µM
same,GI50,RPMI-8226,4.27 µM
same,LC50,RPMI-8226,97.7 µM
same,TGI,RPMI-8226,21.4 µM
same,GI50,SR,3.02 µM
same,LC50,SR,8.51 µM
same,TGI,SR; read-out: pTGI (converted),5.13 µM
same,GI50,A549,38 µM
same,CC50,A549,> 50.1 µM
same,TGI,A549,> 50.1 µM
same,GI50,HOP-62,15.1 µM
same,LC50,HOP-62,87.1 µM
same,TGI,HOP-62,36.3 µM
same,GI50,NCI-H226,39.8 µM
same,CC50,NCI-H226,> 100 µM
same,TGI,NCI-H226,> 100 µM
same,GI50,NCI-H23,15.5 µM
same,CC50,NCI-H23,69.2 µM
same,TGI,NCI-H23,33.1 µM
same,GI50,NCI-H322M,> 100 µM
same,LC50,NCI-H322M,> 100 µM
same,TGI,NCI-H322M,> 100 µM
same,GI50,HCT-116,14.1 µM
same,LC50,HCT-116,> 100 µM
same,TGI,HCT-116,42.7 µM
same,GI50,HCT-15,10.7 µM
same,LC50,HCT-15,> 100 µM
same,TGI,HCT-15,> 100 µM
same,GI50,SF-268,15.1 µM
same,CC50,SF-268,> 100 µM
same,TGI,SF-268,> 100 µM
same,LC50 (concentration killing 50% of cells),SF-539,> 100 µM
same,TGI,SF-539,57.5 µM
same,GI50,LOX IMVI,13.2 µM
same,"LC50 (lethal concentration, 50% cell kill)",LOX IMVI,> 100 µM
same,TGI,LOX IMVI,97.7 µM
same,GI50,Malme-3M,46.8 µM
same,LC50,Malme-3M,> 100 µM
same,TGI,Malme-3M,> 100 µM
same,GI50,M14,30.9 µM
same,LC50,M14,> 100 µM
same,TGI,M14,> 100 µM
same,GI50,UACC-257,66.1 µM
same,LC50,UACC-257,> 100 µM
same,TGI,UACC-257,> 100 µM
same,LC50,OVCAR-8,> 100 µM
same,GI50,786-0,18.6 µM
same,LC50,786-0,> 100 µM
same,TGI,786-0,44.7 µM
same,GI50,CAKI-1,32.4 µM
same,LC50 (concentration killing 50% of cells),CAKI-1,> 100 µM
same,TGI,CAKI-1,37.2 µM
same,GI50,UO-31,31.6 µM
same,LC50,UO-31,> 100 µM
same,TGI,UO-31,> 100 µM
same,GI50,MCF7,3.63 µM
same,LC50,MCF7,> 100 µM
same,TGI,MCF7,> 100 µM
CCOC(=O)CNC(=O)CCCn1c(=O)c2c3ccccc3n(C)c2n2nnc(-c3ccccc3)c12,GI50,HL-60,20.4 µM
same,LC50,HL-60,> 50.1 µM
same,TGI,HL-60,> 50.1 µM
same,GI50,MDA-MB-435,> 50.1 µM
same,LC50,MDA-MB-435,39.8 µM
same,TGI,MDA-MB-435,20 µM
same,GI50,T47D,43.7 µM
same,CC50,T47D,> 50.1 µM
same,TGI,T47D,> 50.1 µM
same,GI50,RPMI-8226,10.7 µM
same,LC50,RPMI-8226,> 50.1 µM
same,TGI,RPMI-8226,33.9 µM
same,GI50,A549,33.1 µM
same,CC50,A549,> 50.1 µM
same,TGI,A549,> 50.1 µM
same,GI50,HOP-62,5.89 µM
same,LC50,HOP-62,> 50.1 µM
same,TGI,HOP-62,17.8 µM
same,GI50,HOP-92,> 50.1 µM
same,LC50,HOP-92,3.63 µM
same,TGI,HOP-92; read-out: pTGI (converted),14.8 µM
same,GI50,NCI-H226,25.1 µM
same,CC50,NCI-H226,> 50.1 µM
same,TGI,NCI-H226,> 50.1 µM
same,GI50,NCI-H23,11.7 µM
same,CC50,NCI-H23,> 50.1 µM
same,TGI,NCI-H23,> 50.1 µM
same,GI50,NCI-H322M,> 50.1 µM
same,LC50,NCI-H322M,> 50.1 µM
same,TGI,NCI-H322M,> 50.1 µM
same,GI50,HCT-116,9.12 µM
same,LC50,HCT-116,> 50.1 µM
same,TGI,HCT-116,27.5 µM
same,GI50,HCT-15,> 50.1 µM
same,LC50,HCT-15,> 50.1 µM
same,TGI,HCT-15,> 50.1 µM
same,GI50,SF-268,14.1 µM
same,CC50,SF-268,> 50.1 µM
same,TGI,SF-268,> 50.1 µM
same,GI50,SF-539,4.27 µM
same,LC50 (concentration killing 50% of cells),SF-539,28.8 µM
same,TGI,SF-539,11.7 µM
same,GI50,LOX IMVI,25.1 µM
same,"LC50 (lethal concentration, 50% cell kill)",LOX IMVI,> 50.1 µM
same,TGI,LOX IMVI,> 50.1 µM
same,GI50,Malme-3M,> 50.1 µM
same,LC50,Malme-3M,> 50.1 µM
same,TGI,Malme-3M,> 50.1 µM
same,GI50,M14,18.6 µM
same,LC50,M14,> 50.1 µM
same,TGI,M14,> 50.1 µM
same,GI50,UACC-257,> 50.1 µM
same,LC50,UACC-257,> 50.1 µM
same,TGI,UACC-257,> 50.1 µM
same,GI50,OVCAR-8,25.1 µM
same,LC50,OVCAR-8,> 50.1 µM
same,TGI,OVCAR-8; read-out: pTGI (converted),> 50.1 µM
same,GI50,786-0,5.13 µM
same,LC50,786-0,> 50.1 µM
same,TGI,786-0,17.4 µM
same,GI50,CAKI-1,8.32 µM
same,LC50 (concentration killing 50% of cells),CAKI-1,47.9 µM
same,TGI,CAKI-1,20 µM
same,GI50,UO-31,47.9 µM
same,LC50,UO-31,> 50.1 µM
same,TGI,UO-31,> 50.1 µM
same,GI50,MCF7,31.6 µM
same,LC50,MCF7,> 50.1 µM
same,TGI,MCF7,> 50.1 µM
